Calls of active or inactive are those of the source.
How the values were obtained:
Plasma [1] = experiment: Anticoagulant activity in rabbit plasma assessed as prothrombin time at 2 mM after 2 mins; format: functional, Oryctolagus cuniculus
Method in brief: (§1)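 Rabbit plasma was preincubated 2 min at 37 °C with compound dissolved in 0.05 M Tris buffer plus Tris/0.1 M NaCl, pH 7.5. Clotting was triggered with thromboplastin-calcium reagent and read on a fibrometer. Clotting time is in seconds, mean ± SD (n = 3-5), with Student's t-test against control. A cut-off of >300 s was scored as no clotting.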

Plasma [2] = experiment: Anticoagulant activity in rabbit plasma assessed as thrombin time at 2 mM after 2 mins; format: functional, Oryctolagus cuniculus
Method in brief: (§2)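 Rabbit plasma, 0.05 M Tris buffer and compound in Tris were preincubated for 2 min at 37 °C. Clotting was started with bovine thrombin (3-4 NIH units/mL) and timed on a fibrometer. Clotting time is in seconds, mean ± SD (n = 3-5), with Student's t-test against control. Clotting beyond 300 s was scored as no clotting.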

Plasma [3] = experiment: Anticoagulant activity in rabbit plasma assessed as activated partial thromboplastin time at 2 mM after 2 mins; format: functional, Oryctolagus cuniculus
Method in brief: (§3)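 Rabbit plasma with test compound in 0.05 M Tris buffer was incubated with APTT reagent for 2 min at 37 °C. Clotting was started with 25 mM CaCl2 and timed on a fibrometer. Clotting time is in seconds, mean ± SD (n = 3-5), compared with control by Student's t-test. Clotting beyond 300 s was scored as no clotting.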

Prothrombin [4] = target: T1, Prothrombin (Bos taurus, UniProt P00735); experiment: Inhibition of bovine thrombin-catalyzed hydrolysis of S-2238
Method in brief: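 Bovine plasma thrombin (0.19 NIH units/mL solution) in 0.05 M Tris with 0.1 M NaCl (pH 7.5) was preincubated with compound for 2 min at 37 °C. S-2238 was added as a 0.66 mM solution to start the reaction. p-Nitroaniline release was followed at 405 nm over 5 min and expressed as % inhibition. IC50 is the concentration that inhibits 50% of initial activity. Mean of three experiments.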

Prothrombin [5] = target: T1, Prothrombin; experiment: Inhibition of bovine thrombin-catalyzed hydrolysis of fibrinogen
Method in brief: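 Compound at various concentrations was preincubated with thrombin (0.05 NIH units/mL solution) for 3 min at 37 °C. The reaction was started with fibrinogen (2 mg/mL solution). Clot turbidity was read at 405 nm for 5 min and velocities were taken as mOD/min. IC50 is the concentration that inhibits 50% of initial activity. Mean of three experiments.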

Prothrombin (Bos taurus) [6] = target: Prothrombin (Bos taurus) (UniProt P00735); experiment: Inhibition of bovine thrombin at 200 uM by Lineweaver-Burke plot analysis
Method in brief: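 Bovine plasma thrombin at a fixed 0.19 NIH units/mL was tested in 0.05 M Tris with 0.1 M NaCl (pH 7.5) at 37 °C, with S-2238 at 0.6 to 1.7 mM. Compound and enzyme were preincubated for under 2 min before substrate was added. Initial rates were plotted as Lineweaver-Burk plots and fitted by linear regression to give the inhibition type and Ki. Mean of three.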

Plasma [7] = experiment: Anticoagulant activity in rabbit plasma assessed as prothrombin time at 0.5 mM after 2 mins; format: functional, Oryctolagus cuniculus; method in brief: as §1
Plasma [8] = experiment: Anticoagulant activity in rabbit plasma assessed as thrombin time at 0.5 mM after 2 mins; format: functional, Oryctolagus cuniculus; method in brief: as §2
Plasma [9] = experiment: Anticoagulant activity in rabbit plasma assessed as activated partial thromboplastin time at 0.5 mM after 2 mins; format: functional, Oryctolagus cuniculus; method in brief: as §3
Plasma [10] = experiment: Anticoagulant activity in rabbit plasma assessed as prothrombin time at 0.1 mM after 2 mins; format: functional, Oryctolagus cuniculus; conditions: in the assay text read “1 mM” for “0.1 mM”; method in brief: as §1
Plasma [11] = experiment: Anticoagulant activity in rabbit plasma assessed as thrombin time at 0.1 mM after 2 mins; format: functional, Oryctolagus cuniculus; conditions: in the assay text read “1 mM” for “0.1 mM”; method in brief: as §2
Plasma [12] = experiment: Anticoagulant activity in rabbit plasma assessed as activated partial thromboplastin time at 0.1 mM after 2 mins; format: functional, Oryctolagus cuniculus; conditions: in the assay text read “1 mM” for “0.1 mM”; method in brief: as §3
Prothrombin [13] = target: T1, Prothrombin; experiment: Inhibition of bovine thrombin by Lineweaver-Burke plot analysis
Method in brief: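 Bovine plasma thrombin (0.19 NIH units/mL) was run in 0.05 M Tris/0.1 M NaCl, pH 7.5, at 37 °C. It was preincubated with compound for under 2 min, and the reaction was started with S-2238 at 0.6-1.7 mM. Initial rates were taken as p-nitroaniline release at 405 nm. Inhibition type and Ki came from linear-regression Lineweaver-Burk plots.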

Coagulation factor X [14] = target: T2, Coagulation factor X (Homo sapiens, UniProt P00742); experiment: Inhibition of human factor 10a
Method in brief: (§4)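 Compound and 0.20 mM S-2222 were mixed in 0.05 M Tris/0.1 M NaCl, pH 8.3. Reaction was started with factor Xa (50 ng/mL) and 4-nitroanilide release was read at 405 nm over 5 min at 37 °C. IC50 is the concentration giving 50% inhibition of initial activity, mean ± SD of three experiments. Ki was determined with S-2222 at 0.04-0.20 mM.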

Coagulation factor X [15] = target: T2, Coagulation factor X; experiment: Inhibition of human factor 10a-catalyzed hydrolysis of S-2222; method in brief: as §4
Prothrombin (Bos taurus) [16] = target: Prothrombin (Bos taurus) (UniProt P00735); experiment: Inhibition of bovine thrombin upto 100 uM
Method in brief: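 Bovine plasma thrombin (0.19 NIH units/mL) in Tris/0.1 M NaCl, pH 7.5, was preincubated 2 min at 37 °C with compound in 0.1% DMSO, which also served as vehicle control. Reaction was started with S-2238 (0.66 mM, as added) and read as the rise in A405 over 5 min. Results are percent inhibition of thrombin activity.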

Plasma [17] = experiment: Anticoagulant activity in rabbit plasma assessed as prothrombin time at 0.25 mM after 2 mins; format: functional, Oryctolagus cuniculus
Method in brief: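 PT: 0.05 M Tris/0.1 M NaCl (pH 7.5), compound in Tris and rabbit plasma incubated 2 min at 37 °C. Clotting started with thromboplastin-calcium reagent and timed on a fibrometer. Values are the mean of three determinations (mean ± SD, n = 3-5). Clotting >300 s was taken as no clotting.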

Plasma [18] = experiment: Anticoagulant activity in rabbit plasma assessed as thrombin time at 0.25 mM after 2 mins; format: functional, Oryctolagus cuniculus
Method in brief: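 TT: rabbit plasma, 0.05 M Tris and compound in Tris preincubated 2 min, then bovine thrombin (3-4 NIH units/mL) added. Clotting was timed on a fibrometer at 37 °C. Values are the mean of three determinations (mean ± SD, n = 3-5), with >300 s taken as no clotting.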

Plasma [19] = experiment: Anticoagulant activity in rabbit plasma assessed as activated partial thromboplastin time at 0.25 mM after 2 mins; format: functional, Oryctolagus cuniculus
Method in brief: (§5)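 APTT: rabbit plasma with compound (dissolved in 0.05 M Tris buffer) and APTT reagent preincubated 2 min, then clotting started with 25 mM CaCl2. Clotting time was read on a fibrometer at 37 °C. Values are the mean of three separate determinations (mean ± SD, n = 3-5), with clotting >300 s recorded as no clotting.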

Plasma [20] = experiment: Anticoagulant activity in rabbit plasma assessed as prothrombin time at 0.75 mM after 2 mins; format: functional, Oryctolagus cuniculus; method in brief: as §1
Plasma [21] = experiment: Anticoagulant activity in rabbit plasma assessed as thrombin time at 0.75 mM after 2 mins; format: functional, Oryctolagus cuniculus; method in brief: as §2
Plasma [22] = experiment: Anticoagulant activity in rabbit plasma assessed as activated partial thromboplastin time at 0.75 mM after 2 mins; format: functional, Oryctolagus cuniculus; method in brief: as §3
[23] = Toxicity in po dosed mouse; format: organism-based; conditions: in vivo
[24] = Toxicity in po dosed rat; format: organism-based; conditions: in vivo
Plasma [25] = experiment: Anticoagulant activity in rabbit plasma assessed as prothrombin time at 0.45 mM after 2 mins; format: functional, Oryctolagus cuniculus
Method in brief: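 Rabbit plasma incubated 2 min at 37 °C with compound in 0.05 M Tris buffer plus 0.05 M Tris/0.1 M NaCl (pH 7.5); clotting started with thromboplastin-calcium reagent and timed on a fibrometer at 37 °C; clotting time in seconds, cut-off >300 s; average of three separate determinations (mean ± SD, n = 3-5).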

Plasma [26] = experiment: Anticoagulant activity in rabbit plasma assessed as activated partial thromboplastin time at 0.47 mM after 2 mins; format: functional, Oryctolagus cuniculus; method in brief: as §5

T2 sequence (P00742 41-179 limits assumed): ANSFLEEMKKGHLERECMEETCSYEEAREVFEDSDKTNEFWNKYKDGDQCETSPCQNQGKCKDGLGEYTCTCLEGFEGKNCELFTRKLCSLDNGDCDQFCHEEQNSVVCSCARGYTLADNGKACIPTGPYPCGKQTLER
T2 sequence (P00742 235-488 limits assumed): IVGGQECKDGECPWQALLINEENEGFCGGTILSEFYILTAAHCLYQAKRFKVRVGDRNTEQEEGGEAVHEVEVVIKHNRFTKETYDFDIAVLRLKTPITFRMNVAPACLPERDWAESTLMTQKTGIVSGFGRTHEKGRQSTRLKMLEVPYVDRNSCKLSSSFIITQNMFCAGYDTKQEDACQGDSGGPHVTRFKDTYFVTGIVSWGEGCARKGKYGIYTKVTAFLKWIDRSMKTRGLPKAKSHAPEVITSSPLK

| Compound | IC50 (Prothrombin [4]) [nM] | IC50 (Prothrombin [5]) [nM] | PT (Plasma [7]) [s] | TT (Plasma [8]) [s] | APTT (Plasma [9]) [s] | PT (Plasma [10]) [s] | TT (Plasma [11]) [s] | APTT (Plasma [12]) [s] | Ki (Prothrombin [13]) [nM] | Ki (Coagulation factor X [14]) [nM] | IC50 (Coagulation factor X [15]) [nM] | Activity (Prothrombin (Bos taurus) [16]) | other results |
| --- | --- | --- | --- | --- | --- | --- | --- | --- | --- | --- | --- | --- | --- |
| O=C1O[C@H]2[C@H](O)[C@@H](CO)OC(O)[C@@H]2OC(=O)c2cc(O)c(O)c(O)c2-c2c1cc(O)c(O)c2O (stereo not given in full) | > 200000 | > 200000 |  |  |  |  |  |  |  |  |  |  | PT (Plasma [1]): 10 s; TT (Plasma [2]): 9.43 s; APTT (Plasma [3]): 39.9 s; Activity (Prothrombin (Bos taurus) [6]): inactive |
| O=C(OC[C@H]1OC(O)[C@H](OC(=O)c2cc(O)c(O)c(O)c2)[C@@H](O)[C@@H]1O)c1cc(O)c(O)c(O)c1 (stereo not given in full) | > 200000 | > 200000 |  |  |  |  |  |  |  |  |  |  | PT (Plasma [1]): 11.1 s; TT (Plasma [2]): 10.7 s; APTT (Plasma [3]): 40.8 s; Activity (Prothrombin (Bos taurus) [6]): inactive |
| O=C1OC[C@@H](O)[C@H]([C@@H]2OC(=O)c3cc(O)c(O)c(O)c3-c3c(O)c(O)c(O)c4c3C(=O)O[C@H]2[C@H]4O)OC(=O)c2cc(O)c(O)c(O)c2-c2c1cc(O)c(O)c2O | 190 | 26 | 13.9 | 16.2 | 31.6 | >300 | >300 | >300 | 830 | 690 | 280 |  |  |
| COc1cc(C(=O)OC[C@H]2O[C@@H](OC(=O)c3cc(OC)c(OC)c(OC)c3)[C@H](OC(=O)c3cc(OC)c(OC)c(OC)c3)[C@@H](OC(=O)c3cc(OC)c(OC)c(OC)c3)[C@@H]2OC(=O)c2cc(OC)c(OC)c(OC)c2)cc(OC)c1OC |  |  |  |  |  |  |  |  |  |  |  | inactive |  |
| COc1cc2c(c(OC)c1OC)-c1c(cc(OC)c(OC)c1OC)C(=O)O[C@H]1[C@@H]3OC(=O)c4cc(OC)c(OC)c(OC)c4-c4c(cc(OC)c(OC)c4OC)C(=O)O[C@H]3C(OC)O[C@@H]1COC2=O (stereo not given in full) |  |  |  |  |  |  |  |  |  |  |  | inactive |  |
| O=C(OC[C@H]1O[C@@H](OC(=O)c2ccccc2)[C@H](OC(=O)c2ccccc2)[C@@H](OC(=O)c2ccccc2)[C@@H]1OC(=O)c1ccccc1)c1ccccc1 |  |  |  |  |  |  |  |  |  |  |  | inactive |  |
| O=C1OC[C@@H](O)[C@H]([C@@H]2OC(=O)c3cc(O)c(O)c(O)c3-c3c(O)c(O)c(O)c4c3C(=O)O[C@H]2[C@@H]4O)OC(=O)c2cc(O)c(O)c(O)c2-c2c1cc(O)c(O)c2O [CASUARIIN] | 280 | 59 | 13.6 | 12.3 | 72.3 | >300 | >300 | >300 | 980 | 450 | 720 |  |  |
| O=C1OC[C@H]2OC(O)[C@@H]3OC(=O)c4cc(O)c(O)c(O)c4-c4c(cc(O)c(O)c4O)C(=O)O[C@H]3[C@@H]2OC(=O)c2cc(O)c(O)c(O)c2-c2c1cc(O)c(O)c2O (stereo not given in full) [PEDUNCULAGIN] | 180 | 150 | 13.5 | 22.7 | 43.7 | >300 | >300 | >300 | 42 | 990 | 560 |  | PT (Plasma [17]): 10.2 s; TT (Plasma [18]): 12.6 s; APTT (Plasma [19]): 35.3 s; PT (Plasma [20]): 15.2 s; TT (Plasma [21]): 33.5 s; APTT (Plasma [22]): 60.2 s; LD50 [23]: > 100 mg/kg; LD50 [24]: > 100 mg/kg |
| O=C(OC[C@H]1O[C@@H](OC(=O)c2cc(O)c(O)c(O)c2)[C@H](OC(=O)c2cc(O)c(O)c(O)c2)[C@@H](OC(=O)c2cc(O)c(O)c(O)c2)[C@@H]1OC(=O)c1cc(O)c(O)c(O)c1)c1cc(O)c(O)c(O)c1 [PENTAGALLOYL GLUCOSE] | 110 | 50 | > 300 | > 300 | > 300 |  |  |  | 3900 | 570 | 170 |  | PT (Plasma [25]): >300 s; APTT (Plasma [26]): >300 s; PT (Plasma [17]): 13.9 s; TT (Plasma [18]): >300 s; APTT (Plasma [19]): 50.6 s |
| O=C(OC1O[C@@H]2COC(=O)c3cc(O)c(O)c(O)c3-c3c(cc(O)c(O)c3O)C(=O)O[C@H]2[C@H](OC(=O)c2cc(O)c(O)c(O)c2)[C@H]1OC(=O)c1cc(O)c(O)c(O)c1)c1cc(O)c(O)c(O)c1 (stereo not given in full) [TELLIMAGRANDIN II] | 70 | 14 | 11.9 | 18.7 | 45.7 | >300 | >300 | >300 | 420 | 440 | 210 |  |  |

— ChEMBL document CHEMBL1151307, “Effects of tannins from Geum japonicum on the catalytic activity of thrombin and factor Xa of blood coagulation cascade” (J Nat Prod, 1998)
